Experimental data from different studies.
Compare with care: the assays were run in different laboratories.
PIP4K2A: Phosphatidylinositol 5-phosphate 4-kinase type-2 alpha (PIP4K2A, Homo sapiens, UniProt P48426)
CDKL3: Cyclin-dependent kinase-like 3 (CDKL3, Homo sapiens, UniProt Q8IVW4)
BRD9: Bromodomain-containing protein 9 (BRD9, Homo sapiens, UniProt Q9H8M2)
PHIP BD2: PHIP, BD2 (Homo sapiens, UniProt Q8WWQ0)
ACVR2A: Activin receptor type-2A (ACVR2A, Homo sapiens, UniProt P27037)
Methionyl-tRNA synthetase, putative: Methionyl-tRNA synthetase, putative (Trypanosoma brucei brucei, UniProt Q38C91)
SLC10A2: Ileal sodium/bile acid cotransporter (SLC10A2, Homo sapiens, UniProt Q12908)

| Structure (SMILES) | target | assay | test system | conditions | endpoint | result |
| --- | --- | --- | --- | --- | --- | --- |
| Cc1ccc(NC(=O)c2ccc(C)c(C(F)(F)F)c2)cc1C#Cc1nn(C2CCC(O)CC2)c2ncnc(N)c12 (centres unmarked) | PIP4K2A | cell-free assay, inhibitor |  | 10 µM | remaining signal | 100% |
| Nc1ncnc2occ(-c3ccc(NC(=O)Nc4cc(C(F)(F)F)ccc4F)cc3)c12 | CDKL3 | cell-free assay |  | 20 µM | remaining signal | 0.8% |
| NS(=O)(=O)c1ccc(Nc2nc(-c3ccc(F)cc3)c3ccccc3n2)cc1 | BRD9 | binding, competition with immobilised ligand |  | 1 µM | remaining binding | 81% |
| C[S+]([O-])c1ccc(-c2nc(-c3ccncc3)c(-c3ccc(F)cc3)[nH]2)cc1 (centres unmarked) | PHIP BD2 | thermal stability, DSF |  | 10 µM | ΔTm | 1.14 °C |
| Cc1ccc(C(=O)Nc2ccc(CN3CCN(C)CC3)c(C(F)(F)F)c2)cc1C#Cc1cnc2cccnn12 | CDKL3 | enzyme activity |  | 23.5 nM | remaining activity | 26% |
| Cn1c2c(c3ccc(Cl)c(Cl)c31)C(C#N)C1(CCNCC1)NC2=O (racemic) | ACVR2A | thermal stability, DSF |  | 10 µM | ΔTm | 0 °C |
| Oc1ccc(-c2nc(-c3ccncc3)c(-c3ccc(F)cc3)[nH]2)cc1 | BRD9 | thermal stability, DSF |  | 10 µM | ΔTm | 0.31 °C |
| Cc1cnc(NC2CCOCC2)nc1-n1cnc(C(=O)NC(CN)c2cc(F)cc(Cl)c2)c1 (centres unmarked) | PIP4K2A | enzyme activity, inhibitor, radiometric |  | 1 µM | remaining activity | 102% |
| O=C(Cc1cc(Cl)cc(Cl)c1)N1CCCC(c2nc3cc(Cl)c(F)cc3[nH]2)C1 (centres unmarked) | Methionyl-tRNA synthetase, putative | thermal stability, DSF |  | 100 µM | ΔTm | 7 °C |
| O=c1oc2c(O)c(O)cc3c(=O)oc4c(O)c(O)cc1c4c23 | Histone-lysine N-methyltransferase SETD7 (SETD7, Homo sapiens, UniProt Q8WTS6) | cell-free assay |  | 10 µM | inhibition | 20% |
| COC(=O)c1ccc(N2CCN(C)CC2)c(NC(=O)c2cccc(OC)c2)c1 | WD repeat-containing protein 5 (WDR5, Homo sapiens, UniProt P61964) | thermal stability, DSF |  | 100 µM | ΔTm | 8.4 °C |
| CN1CCC2(CC1)NC(=O)c1c(c3ccc(Cl)c(Cl)c3n1C)C2C#N (racemic) | ACVR2A | thermal stability, DSF |  | 10 µM | ΔTm | 0.4 °C |
| CCCCOc1cc(C(=O)NCCN(CC)CC)c2ccccc2n1 | SLC10A2 | transporter uptake, inhibitor, radiometric |  | 1 mM | inhibition | 68.8% |
| CN(CCNCc1cc(Cl)cc(Cl)c1)c1nc2nc(Cl)ccc2[nH]1 | Methionyl-tRNA synthetase, putative | thermal stability, DSF |  | 100 µM | ΔTm | 18.4 °C |
| COc1cc(Cl)c(C(=O)N[C@@H](CN[C@H]2CC[C@@H](N)CC2)Cc2ccc(C#N)cc2)cc1-c1ccc(CN[C@H](C)c2ccc(C)cc2)o1 | CDKL3 | enzyme activity, inhibitor |  | 1 µM | remaining activity | 95% |
| CC(=O)N[C@H]1CSSC[C@@H](C(=O)N[C@@H](Cc2c[nH]c3ccccc23)C(N)=O)NC(=O)[C@@H](Cc2ccccc2)NC(=O)[C@H](CCCNC(=N)N)NC1=O | Melanocortin receptor 5 (MC5R, Homo sapiens, UniProt P33032) | cAMP, agonist | HEK293 | 3 min | Emax | 0% |
| COc1cc2ncnc(Nc3ccc(F)c(Cl)c3)c2cc1OCCCN1CCOCC1 | SLC10A2 | transporter uptake, inhibitor, radiometric |  | 1 mM | inhibition | < 10% |
| Cc1cc(NC(=O)c2cccc3cc(-c4cccc5[nH]nc(N)c45)ccc23)ccc1F | PIP4K2A | enzyme activity, inhibitor |  | 0.1 µM | activity vs control | 98% |
| CSc1ccc2c(c1)N(CCC1CCCCN1C)c1ccccc1S2 (centres unmarked) | SLC10A2 | transporter uptake, inhibitor, radiometric |  | 1 mM | inhibition | 97.1% |
| Cc1cnc(Nc2ccc(OCCN3CCCC3)cc2)nc1Nc1cccc(S(=O)(=O)NC(C)(C)C)c1 | PHIP BD2 | thermal stability, DSF |  | 10 µM | ΔTm | 0.6 °C |
